Bioassay records as filed in PubChem.
NALP1 inh = NALP1 inhibition; inhibition, % at 10 µM; actives 0.61% (n = 280,000); S. cerevisiae NALP1/ASC/caspase-1 growth, X-gal OD620, 72 h; in the data active = inhibition mostly above about 24%, no sharp cut-off; inactive = mostly below about 32%
NALP3 yeast inh = NALP3 inhibition in yeast. Yeast reconstituted NLRP3/ASC/caspase-1, beta-gal luminescence, 24 h. inhibition, % at 10 µM. actives 0.39% (n = 330,000);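 active = inhibition of 50% or more; inactive = inhibition below 50%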;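 note: plate controls were induced DMSO wells for no effect and uninduced yeast grown without galactose for full effect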
L major viab = Leishmania major promastigote growth inhibition | Leishmania major promastigotes, resazurin fluorescence viability | inhibition, % at 10 µM | actives 9% (n = 200,000); in the data active = inhibition above about 50%;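 note: promastigotes grown with compound for 44 hours at 28 °C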
T cruzi inh = blocks replication of Trypanosoma cruzi; T. cruzi beta-gal in NIH3T3, luminescence, 90 h; inhibition, % (concentration not given with the values); actives 1.4% (n = 300,000); AID 1885;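 active = mean inhibition across valid replicates above about 55%, limit read from the data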;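 note: signal also drops with host cell toxicity which is not excluded here; 0% = plate median of DMSO wells and 100% = zero luminescence signal; higher percent means less beta-gal luminescence so fewer parasites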
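Material: NIH/3T3 host cells with β-galactosidase reporter T. cruzi; Input: 5,000 host fibroblasts per well; Medium: DMEM, 2% fetal bovine serum; Compound: 50 nL DMSO compound solution per well; Schedule: 3 h host attachment, then at least 90 h co-culture; Detection: luminescent β-galactosidase signal after 60 min lysis.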
Calb FLC = C. albicans growth modulation with fluconazole. C. albicans CaCi-2 + fluconazole, Alamar Blue growth, 48 h. growth inhibition, % (test concentration not listed). actives 0.57% (n = 300,000);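 active = growth inhibition above about 58% in most replicates, limit read from the data, passing the limit was not always enough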;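 note: all wells also contain fluconazole at 8 µg/ml as a sub-toxic cotreatment; 0% = median of DMSO wells and 100% = median of geldanamycin control wells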
PolyA inh = yeast polyadenylation inhibition; S. cerevisiae SKY197-pL101 polyadenylation reporter, beta-gal luminescence; efflux-impaired pdr1/pdr3 knockout yeast; score 100 = 6 SD above DMSO; activity score, % at 12 µM; actives 0.02% (n = 300,000); AID 1875;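 active = lowest replicate activity score at least 50, where 100 means six control SD above control mean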;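 note: yeast exposed to compound for 9 h at 30 °C; higher score means more reporter readthrough which indicates perturbed polyadenylation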
Starred values were filed as active, the others as inactive. The entries come from a sample that favours hits as a whole.

What do the screens show for `Cc1ccc(O)c(-c2cc(-c3cccc(Br)c3)n[nH]2)c1`?
NALP1 inh: 16.2; NALP3 yeast inh: 4.7; L major viab: 31.8; T cruzi inh: 6.1; Calb FLC: 99.2*; PolyA inh: 13.5

Results for O=C(COC(=O)Cc1ccsc1)Nc1ccc(F)cc1Cl ?
NALP3 yeast inh: 11.5

How did CCN(CC)Cc1ccc(NC(=O)c2sc3cc(Cl)ccc3c2Cl)cc1 do in these assays?
NALP3 yeast inh: 27.9; T cruzi inh: 35.7; Calb FLC: 102.6*; PolyA inh: -7.9

What do the screens show for `O=C(CCC1CCCC1)N1CCC(N2CCCCCC2)CC1`?
NALP1 inh: 28.3; NALP3 yeast inh: 13.3; L major viab: 91.0*; T cruzi inh: -4.7; Calb FLC: -9.4; PolyA inh: 3.1

How did CC(=O)Nc1cc2c(cc1C(=O)C(C)C)OCCO2 do in these assays?
NALP1 inh: 0.9; NALP3 yeast inh: 9.7; L major viab: -0.5; T cruzi inh: 12.2; Calb FLC: -18.1; PolyA inh: -0.6

Results for CCOc1ccc(C(=O)Nc2cc(-c3nc4ccccc4[nH]3)ccc2C)cc1[N+](=O)[O-] ?
NALP1 inh: 4.4; NALP3 yeast inh: 22.1; L major viab: 35.7; T cruzi inh: 18.0; Calb FLC: -1.0; PolyA inh: 15.9

Results for CC1CCCC(C)N1C(=O)COC(=O)CNC(=O)C12CC3CC(CC(C3)C1)C2 (configuration not stated) ?
NALP3 yeast inh: 16.9; T cruzi inh: -8.3; Calb FLC: 1.0; PolyA inh: 4.6

What do the screens show for `CCC(C)Sc1ccc([C@H]2N[C@@](Cc3ccccc3)(C(=O)OC)[C@H]3C(=O)N(CC)C(=O)[C@@H]23)cc1` (some centres not stated)?
NALP3 yeast inh: 6.0; T cruzi inh: 33.1; Calb FLC: -3.9; PolyA inh: 2.1

How did Cc1nc(NC(=O)/C=C/c2ccc(C(C)(C)C)cc2)sc1C(=O)N(C)C do in these assays?
NALP1 inh: 16.8; NALP3 yeast inh: -1.5; L major viab: 60.8*; T cruzi inh: -34.2; Calb FLC: 6.9; PolyA inh: -4.7

How did Cc1ccc(-c2nnc(SCC(=O)NC3CCCC3)n2N)cc1 do in these assays?
NALP3 yeast inh: 3.1

Results for Cc1c(N)cc(C(=O)N2CCOCC2)cc1[N+](=O)[O-] ?
NALP1 inh: 16.2; NALP3 yeast inh: 8.0; L major viab: -4.3; T cruzi inh: -3.5; Calb FLC: -4.3; PolyA inh: 6.8

Results for OCC1(Cc2cccc(Cl)c2)CCCN(Cc2ccc3cc(F)ccc3n2)C1 (configuration not stated) ?
NALP1 inh: 15.4; NALP3 yeast inh: 0.6; L major viab: 55.2*; T cruzi inh: 24.8; Calb FLC: 23.1; PolyA inh: 3.0

How did O=C(C1CCCO1)N1CCN(C(=S)Nc2ccccc2)CC1 (configuration not stated) do in these assays?
NALP1 inh: 22.0; NALP3 yeast inh: -4.1; L major viab: 53.2*; T cruzi inh: -27.9; Calb FLC: -2.4; PolyA inh: 24.9

How did C=CC[N+](C)(C)C/C(Cl)=C(\Cl)c1ccccc1 do in these assays?
NALP1 inh: 17.8; NALP3 yeast inh: 2.3; L major viab: -3.0; T cruzi inh: -5.8; Calb FLC: -1.9; PolyA inh: 11.0

How did O=C(Nn1cnnc1)c1ccccc1-c1ccccc1 do in these assays?
NALP1 inh: 1.9; NALP3 yeast inh: 7.2; L major viab: -8.1; T cruzi inh: -4.7; Calb FLC: -0.7; PolyA inh: 0.6

How did O=C(/C=C/c1cccs1)Nc1ccncc1 do in these assays?
NALP1 inh: 43.8; NALP3 yeast inh: -9.2; L major viab: 2.7; T cruzi inh: -13.3; Calb FLC: -12.8; PolyA inh: 12.7

What do the screens show for `Cn1c(=O)c2c(nc(SCCN3CCCCC3)n2Cc2ccc(Cl)cc2)n(C)c1=O`?
NALP1 inh: 2.1; NALP3 yeast inh: 14.1; L major viab: 90.2*; T cruzi inh: 41.6; Calb FLC: 8.4; PolyA inh: -7.5

What do the screens show for `CCN1CCCC1CNCC(O)COc1ccc(C(C)(C)C)cc1C` (configuration not stated)?
NALP1 inh: 0.5; NALP3 yeast inh: 39.5; L major viab: 86.0*; T cruzi inh: 7.4; Calb FLC: -4.0; PolyA inh: -13.5

What do the screens show for `CC(C)N1CCc2c(sc(NC(=O)c3cc(-c4cccs4)nc4ccccc34)c2C(N)=O)C1`?
NALP1 inh: 38.6; NALP3 yeast inh: 33.9; L major viab: 91.5*; T cruzi inh: 38.0; Calb FLC: -9.4; PolyA inh: 12.9

What do the screens show for `Cc1ccccc1CSCC(=O)NC(=O)NCc1ccco1`?
NALP1 inh: -9.9; NALP3 yeast inh: 26.5; L major viab: -7.5; T cruzi inh: 1.7; Calb FLC: -22.8; PolyA inh: -8.6

What do the screens show for `O=C(N/N=C/c1ccc([N+](=O)[O-])o1)C(=O)Nc1ccc(C(=O)O)cc1`?
NALP1 inh: -4.1; NALP3 yeast inh: 8.2; T cruzi inh: 8.0; Calb FLC: -10.7; PolyA inh: -1.4

How did CCOc1ccc(NS(=O)(=O)c2cc(C(=O)N3CCCC3)ccc2Cl)cc1 do in these assays?
NALP3 yeast inh: 19.1; T cruzi inh: 1.7; Calb FLC: 9.4; PolyA inh: 12.1

How did Cc1c(C(=O)Oc2cccc3cccnc23)cccc1[N+](=O)[O-] do in these assays?
NALP1 inh: -0.8; NALP3 yeast inh: 24.2; L major viab: 98.1*; T cruzi inh: 0.0; Calb FLC: -1.2; PolyA inh: -27.5

Results for O=C(COC(=O)c1c[nH]c(=O)[nH]c1=O)NCc1ccccc1 ?
NALP1 inh: 11.1; NALP3 yeast inh: 13.3; L major viab: -1.5; T cruzi inh: -11.0; Calb FLC: -0.9; PolyA inh: -5.0

Results for Cc1ccccc1NC(=O)Cc1nc(COC(=O)CCNS(=O)(=O)c2ccccc2)cs1 ?
NALP3 yeast inh: 11.8; T cruzi inh: 5.9; Calb FLC: -5.0; PolyA inh: 4.0

Results for CCOc1ccccc1N1CCN(S(=O)(=O)c2ccc3c4c(cccc24)C(=O)N3)CC1 ?
NALP1 inh: 13.6; NALP3 yeast inh: 18.6; L major viab: 74.1*; T cruzi inh: 13.4; Calb FLC: 0.8; PolyA inh: -2.8

How did CC(=O)Nc1ccc(NC2=C(Cl)C(=O)c3ccccc3C2=O)cc1 do in these assays?
NALP1 inh: 0.6; NALP3 yeast inh: -2.7; L major viab: 4.1; T cruzi inh: inconclusive; Calb FLC: 37.1; PolyA inh: -14.2
